Read-outs that look alike come from different tables or passages of the source.
How the values were obtained:
[1] = biological target: Bcr-Abl^T315I (Homo sapiens, UniProt P00519+P11274, T315I); assay: Western blot degradation study in Ba/F3 cells expressed Bcr-Abl^T315I; assay type: cell-based; conditions: for DR against Ba/F3 Bcr-Abl^T315I (%) 100 nmol/L / DR against Ba/F3 Bcr-Abl^T315I (%) 300 nmol/L: 24 h treatment, Western blot
[2] = tested on: K562; assay: Antiproliferation cell assay; assay type: cell-based, human; conditions: read-out: Cellular inhibition IC50 K562
In short: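 K562 (ATCC) cells were grown in RPMI-1640 with 10% FBS, penicillin, streptomycin and 2 mmol/L glutamine at 37 °C in humidified CO2. Log-phase cells were seeded at ~3000/well, rested overnight, then exposed to test compound or vehicle for 72 h (10 mmol/L DMSO stocks). CCK-8 was read as OD450−OD650, with viability normalised to no-cell blank and vehicle wells. IC50 came from concentration–response curve fitting, mean ± SD.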

[3] = tested on: Ba/F3 Bcr-Abl^WT; assay: Antiproliferation cell assay; assay type: cell-based; conditions: read-out: Cellular inhibition IC50 Ba/F3 Bcr-Abl^WT
[4] = tested on: Ba/F3 Bcr-Abl^T315I; assay: Antiproliferation cell assay; assay type: cell-based; conditions: read-out: Cellular inhibition IC50 Ba/F3 Bcr-Abl^T315I

Cc1ccc(C(=O)Nc2ccc(CN3CCN(CCC(=O)Nc4cccc5c4C(=O)N(C4CCC(=O)NC4=O)C5=O)CC3)c(C(F)(F)F)c2)cc1C#Cc1cnc2[nH]ncc2c1 (centres unmarked) [7l, 3-((1H-Pyrazolo[3,4-b]pyridin-5-yl)ethynyl)-N-(4-((4-(3-((2-(2,6-dioxopiperidin-3-yl)-1,3-dioxoisoindolin-4-yl)amino)-3-oxopropyl)piperazin-1-yl)methyl)-3-(trifluoromethyl)phenyl)-4-methylbenzamide]
DR against Ba/F3 Bcr-Abl^T315I (%) 100 nmol/L [1]: −30.35%
DR against Ba/F3 Bcr-Abl^T315I (%) 300 nmol/L [1]: 37.19%
IC50 ([2]; Homo sapiens, K562, 72 h): 2.1 ± 0.9 nM
IC50 ([3]; Mus musculus, BaF3, 72 h): 5.4 ± 0.8 nM
IC50 ([4]; Mus musculus, BaF3, 72 h): 65.8 ± 28.8 nM

Cc1ccc(C(=O)Nc2ccc(CN3CCN(CCOCCOCCC(=O)NC45CC6CC(CC(C6)C4)C5)CC3)c(C(F)(F)F)c2)cc1C#Cc1cnc2[nH]ncc2c1 [7f, 3-((1H-Pyrazolo[3,4-b]pyridin-5-yl)ethynyl)-N-(4-((4-(2-(2-(3-(adamantan-1-ylamino)-3-oxopropoxy)ethoxy)ethyl)piperazin-1-yl)methyl)-3-(trifluoromethyl)phenyl)-4-methylbenzamide]
DR against Ba/F3 Bcr-Abl^T315I (%) 100 nmol/L [1]: −5.26%
DR against Ba/F3 Bcr-Abl^T315I (%) 300 nmol/L [1]: 11.72%
IC50 ([2]; Homo sapiens, K562, 72 h): > 10000 nM
IC50 ([3]; Mus musculus, BaF3, 72 h): > 10000 nM
IC50 ([4]; Mus musculus, BaF3, 72 h): > 10000 nM

Cc1ccc(C(=O)Nc2ccc(CN3CCN(CCOCCOCCOCCC(=O)Nc4cccc5c4C(=O)N(C4CCC(=O)NC4=O)C5=O)CC3)c(C(F)(F)F)c2)cc1C#Cc1cnc2[nH]ncc2c1 (centres unmarked) [compound 7h, 3-((1H-Pyrazolo[3,4-b]pyridin-5-yl)ethynyl)-N-(4-((4-(2-(2-(2-(3-((2-(2,6-dioxopiperidin-3-yl)-1,3-dioxoisoindolin-4-yl)amino)-3-oxopropoxy)ethoxy)ethoxy)ethyl)piperazin-1-yl)methyl)-3-(trifluoromethyl)phenyl)-4-methylbenzamide]
DR against Ba/F3 Bcr-Abl^T315I (%) 100 nmol/L [1]: 16.86%
DR against Ba/F3 Bcr-Abl^T315I (%) 300 nmol/L [1]: 78.34%
improvement of DR compared with 7a ([1]; DR at 300 nmol/L): about 2 fold
IC50 ([2]; Homo sapiens, K562, 72 h): 13.7 ± 9.3 nM
IC50 ([3]; Mus musculus, BaF3, 72 h): 10.6 ± 2.6 nM
IC50 ([4]; Mus musculus, BaF3, 72 h): 83.4 ± 31.6 nM

Cc1ccc(C(=O)Nc2ccc(CN3CCN(CCOCCOCCOCCOCCOCCC(=O)Nc4cccc5c4C(=O)N(C4CCC(=O)NC4=O)C5=O)CC3)c(C(F)(F)F)c2)cc1C#Cc1cnc2[nH]ncc2c1 (centres unmarked) [7j, 1-(4-(4-(3-((1H-Pyrazolo[3,4-b]pyridin-5-yl)ethynyl)-4-methylbenzamido)-2-(trifluoromethyl)benzyl)piperazin-1-yl)-N-(2-(2,6-dioxopiperidin-3-yl)-1,3-dioxoisoindolin-4-yl)-3,6,9,12,15-pentaoxaoctadecan-18-amide]
DR against Ba/F3 Bcr-Abl^T315I (%) 100 nmol/L [1]: −23.27%
DR against Ba/F3 Bcr-Abl^T315I (%) 300 nmol/L [1]: 21.17%
IC50 ([2]; Homo sapiens, K562, 72 h): 2.8 ± 0.4 nM
IC50 ([3]; Mus musculus, BaF3, 72 h): 14.3 ± 0.3 nM
IC50 ([4]; Mus musculus, BaF3, 72 h): 60.1 ± 0.3 nM

Cc1ccc(C(=O)Nc2ccc(CN3CCN(CCOCCOCCOc4cccc5c4C(=O)N(C4CCC(=O)NC4=O)C5=O)CC3)c(C(F)(F)F)c2)cc1C#Cc1cnc2[nH]ncc2c1 (centres unmarked) [7c, 3-((1H-Pyrazolo[3,4-b]pyridin-5-yl)ethynyl)-N-(4-((4-(2-(2-(2-((2-(2,6-dioxopiperidin-3-yl)-1,3-dioxoisoindolin-4-yl)oxy)ethoxy)ethoxy)ethyl)piperazin-1-yl)methyl)-3-(trifluoromethyl)phenyl)-4-methylbenzamide]
DR against Ba/F3 Bcr-Abl^T315I (%) 100 nmol/L [1]: −15.62%
DR against Ba/F3 Bcr-Abl^T315I (%) 300 nmol/L [1]: 9.98%
IC50 ([2]; Homo sapiens, K562, 72 h): 3.2 ± 0.1 nM
IC50 ([3]; Mus musculus, BaF3, 72 h): 22.4 ± 10.2 nM
IC50 ([4]; Mus musculus, BaF3, 72 h): 212 ± 101 nM

Cc1ccc(C(=O)Nc2ccc(CN3CCN(CCCCCCCCC(=O)Nc4cccc5c4C(=O)N(C4CCC(=O)NC4=O)C5=O)CC3)c(C(F)(F)F)c2)cc1C#Cc1cnc2[nH]ncc2c1 (centres unmarked) [7p, 3-((1H-Pyrazolo[3,4-b]pyridin-5-yl)ethynyl)-N-(4-((4-(9-((2-(2,6-dioxopiperidin-3-yl)-1,3-dioxoisoindolin-4-yl)amino)-9-oxononyl)piperazin-1-yl)methyl)-3-(trifluoromethyl)phenyl)-4-methylbenzamide]
DR against Ba/F3 Bcr-Abl^T315I (%) 100 nmol/L [1]: 3.61%
DR against Ba/F3 Bcr-Abl^T315I (%) 300 nmol/L [1]: 63.47%
IC50 ([2]; Homo sapiens, K562, 72 h): 14 ± 4.5 nM
IC50 ([3]; Mus musculus, BaF3, 72 h): 4.5 nM
IC50 ([4]; Mus musculus, BaF3, 72 h): 21.8 ± 8.3 nM

Cc1ccc(C(=O)Nc2ccc(CN3CCN(CCOCCOCCNC(=O)[C@H](CC(C)C)NC(=O)[C@@H](O)[C@H](N)Cc4ccccc4)CC3)c(C(F)(F)F)c2)cc1C#Cc1cnc2[nH]ncc2c1 [7e, 3-((1H-Pyrazolo[3,4-b]pyridin-5-yl)ethynyl)-N-(4-((4-((11S,14S,15R)-15-amino-14-hydroxy-11-isobutyl-10,13-dioxo-16-phenyl-3,6-dioxa-9,12-diazahexadecyl)piperazin-1-yl)methyl)-3-(trifluoromethyl)phenyl)-4-methylbenzamide]
DR against Ba/F3 Bcr-Abl^T315I (%) 100 nmol/L [1]: −14.92%
DR against Ba/F3 Bcr-Abl^T315I (%) 300 nmol/L [1]: 11.17%
IC50 ([2]; Homo sapiens, K562, 72 h): 58.6 ± 11.4 nM
IC50 ([3]; Mus musculus, BaF3, 72 h): 240 ± 75.4 nM
IC50 ([4]; Mus musculus, BaF3, 72 h): 2310 ± 424 nM

Cc1ccc(C(=O)Nc2ccc(CN3CCN(CCOCCOCCC(=O)N[C@H](C(=O)C4C[C@H](O)C[C@H]4C(=O)NCc4ccc(-c5scnc5C)cc4)C(C)(C)C)CC3)c(C(F)(F)F)c2)cc1C#Cc1cnc2[nH]ncc2c1 (stereo partly drawn) [7d, 3-((1H-Pyrazolo[3,4-b]pyridin-5-yl)ethynyl)-N-(4-((4-(2-(2-(3-(((2S)-1-((2R,4S)-4-hydroxy-2-((4-(4-methylthiazol-5-yl)benzyl)carbamoyl)cyclopentyl)-3,3-dimethyl-1-oxobutan-2-yl)amino)-3-oxopropoxy)ethoxy)ethyl)piperazin-1-yl)methyl)-3-(trifluoromethyl)phenyl)-4-methylbenzamide]
DR against Ba/F3 Bcr-Abl^T315I (%) 100 nmol/L [1]: −18.26%
DR against Ba/F3 Bcr-Abl^T315I (%) 300 nmol/L [1]: −10.51%
IC50 ([2]; Homo sapiens, K562, 72 h): 31 ± 0.1 nM
IC50 ([3]; Mus musculus, BaF3, 72 h): 337 ± 6.1 nM
IC50 ([4]; Mus musculus, BaF3, 72 h): 981 ± 24.9 nM

3-((1H-Pyrazolo[3,4-b]pyridin-5-yl)ethynyl)-N-(4-((4-(13-((2-(2,6-dioxopiperidin-3-yl)-1,3-dioxoisoindolin-4-yl)amino)-13-oxotridecyl)piperazin-1-yl)methyl)-3-(trifluoromethyl)phenyl)-4-methylbenzamide [7s]
DR against Ba/F3 Bcr-Abl^T315I (%) 100 nmol/L [1]: −7.20%
DR against Ba/F3 Bcr-Abl^T315I (%) 300 nmol/L [1]: 45.61%
IC50 ([2]; 72 h, CCK-8, mean ± SD): 57.8 ± 19.5 nM
IC50 ([3]; 72 h, CCK-8, mean ± SD): 61 ± 1.7 nM
IC50 ([4]; 72 h, CCK-8, mean ± SD): 114 ± 29.9 nM

Cc1ccc(C(=O)Nc2ccc(CN3CCN(CCOCCOCCOCCOCCC(=O)Nc4cccc5c4C(=O)N(C4CCC(=O)NC4=O)C5=O)CC3)c(C(F)(F)F)c2)cc1C#Cc1cnc2[nH]ncc2c1 (centres unmarked) [7i, 1-(4-(4-(3-((1H-Pyrazolo[3,4-b]pyridin-5-yl)ethynyl)-4-methylbenzamido)-2-(trifluoromethyl)benzyl)piperazin-1-yl)-N-(2-(2,6-dioxopiperidin-3-yl)-1,3-dioxoisoindolin-4-yl)-3,6,9,12-tetraoxapentadecan-15-amide]
DR against Ba/F3 Bcr-Abl^T315I (%) 100 nmol/L [1]: −22.44%
DR against Ba/F3 Bcr-Abl^T315I (%) 300 nmol/L [1]: −19.45%
IC50 ([2]; Homo sapiens, K562, 72 h): 11.4 ± 7.3 nM
IC50 ([3]; Mus musculus, BaF3, 72 h): 19.9 ± 4.2 nM
IC50 ([4]; Mus musculus, BaF3, 72 h): 95.4 ± 37.4 nM

Cc1ccc(C(=O)Nc2ccc(CN3CCN(C)CC3)c(C(F)(F)F)c2)cc1C#Cc1cnc2[nH]ncc2c1 [GZD824, reference compound]
DR against Ba/F3 Bcr-Abl^T315I (%) 100 nmol/L [1]: 2.59%
DR against Ba/F3 Bcr-Abl^T315I (%) 300 nmol/L [1]: 20.62%
IC50 ([2]; Homo sapiens, K562, 72 h): 1.6 ± 0.7 nM
IC50 ([3]; Mus musculus, BaF3, 72 h): 6.8 ± 5.3 nM
IC50 ([4]; Mus musculus, BaF3, 72 h): 31 ± 11.7 nM

Cc1ccc(C(=O)Nc2ccc(CN3CCN(CCCCCCCCCCCCCCC(=O)Nc4cccc5c4C(=O)N(C4CCC(=O)NC4=O)C5=O)CC3)c(C(F)(F)F)c2)cc1C#Cc1cnc2[nH]ncc2c1 (centres unmarked) [7t, 3-((1H-Pyrazolo[3,4-b]pyridin-5-yl)ethynyl)-N-(4-((4-(15-((2-(2,6-dioxopiperidin-3-yl)-1,3-dioxoisoindolin-4-yl)amino)-15-oxopentadecyl)piperazin-1-yl)methyl)-3-(trifluoromethyl)phenyl)-4-methylbenzamide]
DR against Ba/F3 Bcr-Abl^T315I (%) 100 nmol/L [1]: 13.75%
DR against Ba/F3 Bcr-Abl^T315I (%) 300 nmol/L [1]: 28.73%
IC50 ([2]; Homo sapiens, K562, 72 h): 190 ± 26.6 nM
IC50 ([3]; Mus musculus, BaF3, 72 h): 363.7 ± 2.4 nM
IC50 ([4]; Mus musculus, BaF3, 72 h): 399 ± 248 nM

Cc1ccc(C(=O)Nc2ccc(CN3CCN(CCOCCC(=O)Nc4cccc5c4C(=O)N(C4CCC(=O)NC4=O)C5=O)CC3)c(C(F)(F)F)c2)cc1C#Cc1cnc2[nH]ncc2c1 (centres unmarked) [7g, 3-((1H-Pyrazolo[3,4-b]pyridin-5-yl)ethynyl)-N-(4-((4-(2-(3-((2-(2,6-dioxopiperidin-3-yl)-1,3-dioxoisoindolin-4-yl)amino)-3-oxopropoxy)ethyl)piperazin-1-yl)methyl)-3-(trifluoromethyl)phenyl)-4-methylbenzamide]
DR against Ba/F3 Bcr-Abl^T315I (%) 100 nmol/L [1]: −11.43%
DR against Ba/F3 Bcr-Abl^T315I (%) 300 nmol/L [1]: 28.39%
IC50 ([2]; Homo sapiens, K562, 72 h): 3.5 ± 0.5 nM
IC50 ([3]; Mus musculus, BaF3, 72 h): 20.7 ± 2.4 nM
IC50 ([4]; Mus musculus, BaF3, 72 h): 67.5 ± 3.2 nM

Cc1ccc(C(=O)Nc2ccc(CN3CCN(CCCCC(=O)Nc4cccc5c4C(=O)N(C4CCC(=O)NC4=O)C5=O)CC3)c(C(F)(F)F)c2)cc1C#Cc1cnc2[nH]ncc2c1 (centres unmarked) [7m, 3-((1H-Pyrazolo[3,4-b]pyridin-5-yl)ethynyl)-N-(4-((4-(5-((2-(2,6-dioxopiperidin-3-yl)-1,3-dioxoisoindolin-4-yl)amino)-5-oxopentyl)piperazin-1-yl)methyl)-3-(trifluoromethyl)phenyl)-4-methylbenzamide]
DR against Ba/F3 Bcr-Abl^T315I (%) 100 nmol/L [1]: 49.84%
DR against Ba/F3 Bcr-Abl^T315I (%) 300 nmol/L [1]: 48.67%
IC50 ([2]; Homo sapiens, K562, 72 h): 3 ± 1.2 nM
IC50 ([3]; Mus musculus, BaF3, 72 h): 4.3 ± 0.1 nM
IC50 ([4]; Mus musculus, BaF3, 72 h): 25 ± 10.4 nM
